A short description of series [1]: folding enthalpy; higher = less favourable; fluorescence melt of hairpins on a sequencing array, two-state fit. The following applies: sodium 0.088 M. An outline of the steps:
(§1)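 Cy3 signals were normalised both to pre-quench Cy3 and to control constructs. They came from library hairpins carrying annealed Cy3 and quencher oligos on a sequenced MiSeq flow cell, imaged in 50 mM Na-HEPES pH 8.0, 25 mM NaCl, in 2.5 °C steps up to 60 °C. Bootstrapped two-state fits gave melting temperature and folding enthalpy, and four replicates were combined by inverse variance. Fitted temperatures were then raised by 9.35 °C to match UV melts.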

Series [2] is described as follows: melting temperature; fluorescence melt of hairpins on a sequencing array, two-state fit, raised by 9.35 °C to match UV melts. Particulars: sodium 0.088 M. In outline: as §1

In the case of GTTCACCGAAAGGTCAAC (((.(((....))).))), the folding enthalpy in series [1] was -18.4 kcal/mol. The Tm in series [2] came out at 33 °C.

For the sequence GATCCGGCAACGGATC ((((((....)))))), the folding enthalpy in series [1] is -35 kcal/mol. Further, the Tm in series [2] came to 67.8 °C.

Turning to GAGTCACGAAAGTGGCTC (((.(((....))).))), the folding enthalpy in series [1] was -39.4 kcal/mol. For the same sequence, the Tm in series [2] is 64.7 °C.

In the case of GTTGCTGGAAACGGCAAC (((((.(....).))))), the folding enthalpy in series [1] was -43.6 kcal/mol. Also, the Tm in series [2] was found to be 55.2 °C.

Regarding GCATCGCGAAAGCGAAGC ((.((((....)))).)), in series [1], the folding enthalpy was -19.1 kcal/mol. Besides, the Tm in series [2] stood at 61.3 °C.

Consider GAGCATGGAAACATGCCC (.(((((....))))).), for which, in series [1], the folding enthalpy is -12.8 kcal/mol. Moreover, the Tm in series [2] came out at 44 °C.

With GCGACTGGAAACAACCGC (((..((....))..))), the folding enthalpy in series [1] was -18.1 kcal/mol. Also, the Tm in series [2] came out at 29.2 °C.

GGGAAGACGAAAGTCCCC (((..(((....)))))): the folding enthalpy in series [1] was -19.1 kcal/mol. Further, the Tm in series [2] stood at 45.3 °C.

In the case of GCTTGCGAAAGCAGAAGC ((((((....)))..))), the folding enthalpy in series [1] was -21.7 kcal/mol. For the same sequence, the Tm in series [2] came out at 47.2 °C.

Take GTAGGCCGAAAGGCTTAC (((.(((....))).))): the folding enthalpy in series [1] was -21.2 kcal/mol. Further, the Tm in series [2] came to 55.4 °C.

GCGGAACTCCGC ((((....)))): in series [1], the folding enthalpy was -25.7 kcal/mol. Besides, the Tm in series [2] was 54.9 °C.

Turning to GCAAACGGAAACGTTTAC (.(((((....))))).), the folding enthalpy in series [1] was -18.7 kcal/mol. Moreover, the Tm in series [2] was determined as 38.4 °C.

With GATCCTACAGAGGATC ((((((....)))))), the folding enthalpy in series [1] is -29.6 kcal/mol. Further, in series [2], the Tm is 50.4 °C.

Take GGAGATTCGAAAGAATCC (((..(((....)))))): the folding enthalpy in series [1] was -13.3 kcal/mol. For the same sequence, in series [2], the Tm is 38.7 °C.

As for GCGTACCGACGC ((((....)))), the folding enthalpy in series [1] is -22.5 kcal/mol. In addition, the Tm in series [2] was found to be 50.9 °C.

On to GGGAGTGGAAACGTTCCC ((((..(....)..)))), for which, in series [1], the folding enthalpy is -16.5 kcal/mol. Besides, in series [2], the Tm was found to be 36.2 °C.

With GTTCCCGAAAGGGACAAC ((((((....)))..))), the folding enthalpy in series [1] is -8.79 kcal/mol. In addition, the Tm in series [2] came to 33.6 °C.

As to GACTGGCGAAAGCCCGTC (((.(((....))).))), the folding enthalpy in series [1] was -18.9 kcal/mol. Moreover, the Tm in series [2] is 49.1 °C.

In the case of GATCGTTTTTACGATC ((((((....)))))), the folding enthalpy in series [1] is -44.7 kcal/mol. Further, in series [2], the Tm was found to be 56.9 °C.

Consider GCACGGCGAAAGCATTGC (((..((....))..))), for which the folding enthalpy in series [1] is -16.6 kcal/mol. The Tm in series [2] came out at 39.9 °C.

As for GCCGGCGGAAACGCCAGC ((.((((....)))).)), the folding enthalpy in series [1] was -15.4 kcal/mol. Further, the Tm in series [2] is 58.5 °C.

In the case of GGGAAGCGAAAGCTACCC (((.(((....))).))), the folding enthalpy in series [1] was -30.7 kcal/mol. Moreover, the Tm in series [2] stood at 59.3 °C.

Take CGCGCGGAAACGCATGCG ((((((....)))..))): the folding enthalpy in series [1] was -32.8 kcal/mol. Also, in series [2], the Tm turned out to be 52.9 °C.

As to GGCAACCGAAAGGTGCC (((.(((....)))))), the folding enthalpy in series [1] is -33.6 kcal/mol. Further, in series [2], the Tm came to 66.4 °C.

As for GTACGCGAAAGCGTGTAC ((((((....)))..))), the folding enthalpy in series [1] is -9.86 kcal/mol. For the same sequence, in series [2], the Tm amounted to 38 °C.

GCGTCGAAACGC ((((....)))): in series [1], the folding enthalpy was -18.4 kcal/mol. For the same sequence, in series [2], the Tm was 51.3 °C.

With CGCGGAGCGATCCGCG ((((((....)))))), the folding enthalpy in series [1] is -23.5 kcal/mol. Besides, the Tm in series [2] amounted to 62.2 °C.

Consider GTCTGAGGAAACTCAGAC (((((((....))))))), for which the folding enthalpy in series [1] is -45.5 kcal/mol. The Tm in series [2] was found to be 63.8 °C.

GGTAGCGAAAGCTTACC ((((((....))).))): in series [1], the folding enthalpy is -20.9 kcal/mol. Further, in series [2], the Tm is 51.6 °C.

With GACACCCCGAAAGGGGTC (((..(((....)))))), the folding enthalpy in series [1] was -6.64 kcal/mol. In addition, in series [2], the Tm stood at 37.7 °C.

As for GCGGATTCGAAAGAACGC (((..(((....)))))), the folding enthalpy in series [1] was -27.2 kcal/mol. Moreover, the Tm in series [2] is 45.1 °C.

For the sequence GTAGTCGAAAGACGTAC ((((((....))).))), in series [1], the folding enthalpy is -19.1 kcal/mol. Besides, the Tm in series [2] was determined as 47.6 °C.

Turning to GATCCGAACACGGATC ((((((....)))))), the folding enthalpy in series [1] was -36.6 kcal/mol. In addition, the Tm in series [2] was determined as 57.2 °C.

For GGTTGTGGAAACACAGTC (..((((....))))..), the folding enthalpy in series [1] is -13.2 kcal/mol. Besides, the Tm in series [2] came out at 29.1 °C.

Take GCGGATTGCCGC ((((....)))): the folding enthalpy in series [1] was -11.3 kcal/mol. Further, the Tm in series [2] was found to be 53.7 °C.

For CGGAAGAAATTCCG (((((....))))), in series [1], the folding enthalpy is -25.1 kcal/mol. The Tm in series [2] is 46.4 °C.

For the sequence GATCTGGGGCCAGATC ((((((....)))))), the folding enthalpy in series [1] is -47.6 kcal/mol. For the same sequence, the Tm in series [2] worked out at 50.5 °C.

These data come from the array DNA melting data of Ke et al. (doi:10.1101/2024.01.08.574731).
